Assay results from ChEMBL document CHEMBL5705890, “Antitumor activity of an allosteric inhibitor of centromere-associated protein-E” (Proc Natl Acad Sci U S A, 2010).
pKi: −log10 of the molar value.

Experiments:
[1] = Anticancer activity against human TE 381.T cells assessed as cell growth inhibition measured after 72 hrs by DAPI staining based analysis; type: functional
PC-3 = assay: Anticancer activity against human PC-3 cells assessed as cell growth inhibition measured after 72 hrs by DAPI staining based analysis; type: functional
EFM-19 = assay: Anticancer activity against human EFM-19 cells assessed as cell doubling measured for 72 hrs by DAPI staining based analysis; type: functional
CAL-54 [2] = assay: Anticancer activity against human CAL-54 cells assessed as cell doubling measured for 72 hrs by DAPI staining based analysis; type: functional
CESS = assay: Anticancer activity against human CESS cells assessed as cell growth inhibition measured after 72 hrs by DAPI staining based analysis; type: functional
Outline: (§1)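 Cells were seeded, and DNA content at 24 h after seeding (T0) was read by imaging of fixed, DAPI-stained cells. Cells were then exposed to a range of drug concentrations for a further 72 h (T72) and DNA content was read again. T72 values were normalized to T0, and GI50 was taken from curve fits as the concentration giving 50% growth inhibition relative to T0 and Ymax.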

T84 = assay: Anticancer activity against human T84 cells assessed as cell growth inhibition measured after 72 hrs by DAPI staining based analysis; type: functional
[3] = target: Centromere-associated protein E (Homo sapiens, UniProt Q02224); assay: Binding affinity to wild-type human CENP-E assessed as inhibition constant
Outline: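 CENP-E motor domain (residues 2–340, C-terminal 6-his, from E. coli BL21(DE3)) run in MT-stimulated ATPase with 500 μM ATP, 5 μM paclitaxel-stabilized MT, 1 nM enzyme in PEM25 buffer, pH 6.8. Apparent Ki taken from the concentration-response curves with explicit correction for enzyme concentration.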

NCI-H1299 [4] = assay: Anticancer activity against human NCI-H1299 cells assessed as cell growth inhibition measured after 72 hrs by DAPI staining based analysis; type: functional
RL95-2 = assay: Anticancer activity against human RL95-2 cells assessed as cell growth inhibition measured after 72 hrs by DAPI staining based analysis; type: functional
RPMI-8226 = assay: Anticancer activity against human RPMI-8226 cells assessed as cell doubling measured for 72 hrs by DAPI staining based analysis; type: functional
GCT = assay: Anticancer activity against human GCT cells assessed as cell doubling measured for 72 hrs by DAPI staining based analysis; type: functional
SCaBER = assay: Anticancer activity against human SCaBER cells assessed as cell doubling measured for 72 hrs by DAPI staining based analysis; type: functional
COLO 320DM = assay: Anticancer activity against human COLO 320DM cells assessed as cell growth inhibition measured after 72 hrs by DAPI staining based analysis; type: functional; outline: as §1
A549 = assay: Antitumor activity against human A549 cells in xenograft model assessed as tumor growth delay at 62.5 mg/kg relative to control; type: functional
SW1417 = assay: Anticancer activity against human SW1417 cells assessed as cell growth inhibition measured after 72 hrs by DAPI staining based analysis; type: functional
SW 954 = assay: Anticancer activity against human SW 954 cells assessed as cell growth inhibition measured after 72 hrs by DAPI staining based analysis; type: functional
BPH-1 = assay: Anticancer activity against human BPH-1 cells assessed as cell growth inhibition measured after 72 hrs by DAPI staining based analysis; type: functional; outline: as §1
COLO 205 = assay: Antitumor activity against human COLO 205 cells in xenograft model assessed as tumor growth delay at 62.5 mg/kg relative to control; type: functional
BeWo = assay: Anticancer activity against human BeWo cells assessed as cell growth inhibition measured after 72 hrs by DAPI staining based analysis; type: functional; outline: as §1
SNU-16 = assay: Anticancer activity against human SNU-16 cells assessed as cell doubling measured for 72 hrs by DAPI staining based analysis; type: functional
CAL-54 [5] = assay: Anticancer activity against human CAL-54 cells assessed as cell growth inhibition measured after 72 hrs by DAPI staining based analysis; type: functional; outline: as §1
MCF-10A = assay: Anticancer activity against human MCF-10A cells assessed as cell growth inhibition measured after 72 hrs by DAPI staining based analysis; type: functional
NCI-H1299 [6] = assay: Anticancer activity against human NCI-H1299 cells assessed as cell doubling measured for 72 hrs by DAPI staining based analysis; type: functional
SNU-5 = assay: Anticancer activity against human SNU-5 cells assessed as cell growth inhibition measured after 72 hrs by DAPI staining based analysis; type: functional
MOLT-16 = assay: Anticancer activity against human MOLT-16 cells assessed as cell doubling measured for 72 hrs by DAPI staining based analysis; type: functional
HOS = assay: Anticancer activity against human HOS cells assessed as cell doubling measured for 72 hrs by DAPI staining based analysis; type: functional
639-V = assay: Anticancer activity against human 639-V cells assessed as cell growth inhibition measured after 72 hrs by DAPI staining based analysis; type: functional
Outline: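 Cells were seeded and, after 24 h, DNA content was read as T0. Cells were then exposed to varying drug concentrations for a further 72 h (T72). Fixed cells were DAPI-stained and DNA content measured by automated imaging. T72 values were normalized to T0. GI50 is the concentration giving 50% growth inhibition between T0 and Ymax, obtained by curve fitting.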

RPMI-2650 = assay: Anticancer activity against human RPMI-2650 cells assessed as cell growth inhibition measured after 72 hrs by DAPI staining based analysis; type: functional
HEC-1-A = assay: Anticancer activity against human HEC-1-A cells assessed as cell doubling measured for 72 hrs by DAPI staining based analysis; type: functional
C3A = assay: Anticancer activity against human C3A cells assessed as cell growth inhibition measured after 72 hrs by DAPI staining based analysis; type: functional; outline: as §1
SW480 = assay: Anticancer activity against human SW480 cells assessed as cell growth inhibition measured after 72 hrs by DAPI staining based analysis; type: functional
SW684 = assay: Anticancer activity against human SW684 cells assessed as cell doubling measured for 72 hrs by DAPI staining based analysis; type: functional
[7] = Anticancer activity against human BM-1604 cells assessed as cell doubling measured for 72 hrs by DAPI staining based analysis; type: functional
HT-29 = assay: Antitumor activity against human HT-29 cells in xenograft model assessed as tumor growth delay at 125 mg/kg relative to control; type: functional
NCI-H520 = assay: Anticancer activity against human NCI-H520 cells assessed as cell growth inhibition measured after 72 hrs by DAPI staining based analysis; type: functional
[8] = Anticancer activity against human MJ cells assessed as cell growth inhibition measured after 72 hrs by DAPI staining based analysis; type: functional
MX1 = assay: Antitumor activity against human MX1 cells in xenograft model assessed as tumor growth delay at 62.5 mg/kg relative to control; type: functional
CHP-212 = assay: Anticancer activity against human CHP-212 cells assessed as cell growth inhibition measured after 72 hrs by DAPI staining based analysis; type: functional; outline: as §1
CHL-1 = assay: Anticancer activity against human CHL-1 cells assessed as cell doubling measured for 72 hrs by DAPI staining based analysis; type: functional
NCI-H661 = assay: Anticancer activity against human NCI-H661 cells assessed as cell growth inhibition measured after 72 hrs by DAPI staining based analysis; type: functional

Centromere-associated protein E, sequence (Q02224 whole entry, the tested form may be a part): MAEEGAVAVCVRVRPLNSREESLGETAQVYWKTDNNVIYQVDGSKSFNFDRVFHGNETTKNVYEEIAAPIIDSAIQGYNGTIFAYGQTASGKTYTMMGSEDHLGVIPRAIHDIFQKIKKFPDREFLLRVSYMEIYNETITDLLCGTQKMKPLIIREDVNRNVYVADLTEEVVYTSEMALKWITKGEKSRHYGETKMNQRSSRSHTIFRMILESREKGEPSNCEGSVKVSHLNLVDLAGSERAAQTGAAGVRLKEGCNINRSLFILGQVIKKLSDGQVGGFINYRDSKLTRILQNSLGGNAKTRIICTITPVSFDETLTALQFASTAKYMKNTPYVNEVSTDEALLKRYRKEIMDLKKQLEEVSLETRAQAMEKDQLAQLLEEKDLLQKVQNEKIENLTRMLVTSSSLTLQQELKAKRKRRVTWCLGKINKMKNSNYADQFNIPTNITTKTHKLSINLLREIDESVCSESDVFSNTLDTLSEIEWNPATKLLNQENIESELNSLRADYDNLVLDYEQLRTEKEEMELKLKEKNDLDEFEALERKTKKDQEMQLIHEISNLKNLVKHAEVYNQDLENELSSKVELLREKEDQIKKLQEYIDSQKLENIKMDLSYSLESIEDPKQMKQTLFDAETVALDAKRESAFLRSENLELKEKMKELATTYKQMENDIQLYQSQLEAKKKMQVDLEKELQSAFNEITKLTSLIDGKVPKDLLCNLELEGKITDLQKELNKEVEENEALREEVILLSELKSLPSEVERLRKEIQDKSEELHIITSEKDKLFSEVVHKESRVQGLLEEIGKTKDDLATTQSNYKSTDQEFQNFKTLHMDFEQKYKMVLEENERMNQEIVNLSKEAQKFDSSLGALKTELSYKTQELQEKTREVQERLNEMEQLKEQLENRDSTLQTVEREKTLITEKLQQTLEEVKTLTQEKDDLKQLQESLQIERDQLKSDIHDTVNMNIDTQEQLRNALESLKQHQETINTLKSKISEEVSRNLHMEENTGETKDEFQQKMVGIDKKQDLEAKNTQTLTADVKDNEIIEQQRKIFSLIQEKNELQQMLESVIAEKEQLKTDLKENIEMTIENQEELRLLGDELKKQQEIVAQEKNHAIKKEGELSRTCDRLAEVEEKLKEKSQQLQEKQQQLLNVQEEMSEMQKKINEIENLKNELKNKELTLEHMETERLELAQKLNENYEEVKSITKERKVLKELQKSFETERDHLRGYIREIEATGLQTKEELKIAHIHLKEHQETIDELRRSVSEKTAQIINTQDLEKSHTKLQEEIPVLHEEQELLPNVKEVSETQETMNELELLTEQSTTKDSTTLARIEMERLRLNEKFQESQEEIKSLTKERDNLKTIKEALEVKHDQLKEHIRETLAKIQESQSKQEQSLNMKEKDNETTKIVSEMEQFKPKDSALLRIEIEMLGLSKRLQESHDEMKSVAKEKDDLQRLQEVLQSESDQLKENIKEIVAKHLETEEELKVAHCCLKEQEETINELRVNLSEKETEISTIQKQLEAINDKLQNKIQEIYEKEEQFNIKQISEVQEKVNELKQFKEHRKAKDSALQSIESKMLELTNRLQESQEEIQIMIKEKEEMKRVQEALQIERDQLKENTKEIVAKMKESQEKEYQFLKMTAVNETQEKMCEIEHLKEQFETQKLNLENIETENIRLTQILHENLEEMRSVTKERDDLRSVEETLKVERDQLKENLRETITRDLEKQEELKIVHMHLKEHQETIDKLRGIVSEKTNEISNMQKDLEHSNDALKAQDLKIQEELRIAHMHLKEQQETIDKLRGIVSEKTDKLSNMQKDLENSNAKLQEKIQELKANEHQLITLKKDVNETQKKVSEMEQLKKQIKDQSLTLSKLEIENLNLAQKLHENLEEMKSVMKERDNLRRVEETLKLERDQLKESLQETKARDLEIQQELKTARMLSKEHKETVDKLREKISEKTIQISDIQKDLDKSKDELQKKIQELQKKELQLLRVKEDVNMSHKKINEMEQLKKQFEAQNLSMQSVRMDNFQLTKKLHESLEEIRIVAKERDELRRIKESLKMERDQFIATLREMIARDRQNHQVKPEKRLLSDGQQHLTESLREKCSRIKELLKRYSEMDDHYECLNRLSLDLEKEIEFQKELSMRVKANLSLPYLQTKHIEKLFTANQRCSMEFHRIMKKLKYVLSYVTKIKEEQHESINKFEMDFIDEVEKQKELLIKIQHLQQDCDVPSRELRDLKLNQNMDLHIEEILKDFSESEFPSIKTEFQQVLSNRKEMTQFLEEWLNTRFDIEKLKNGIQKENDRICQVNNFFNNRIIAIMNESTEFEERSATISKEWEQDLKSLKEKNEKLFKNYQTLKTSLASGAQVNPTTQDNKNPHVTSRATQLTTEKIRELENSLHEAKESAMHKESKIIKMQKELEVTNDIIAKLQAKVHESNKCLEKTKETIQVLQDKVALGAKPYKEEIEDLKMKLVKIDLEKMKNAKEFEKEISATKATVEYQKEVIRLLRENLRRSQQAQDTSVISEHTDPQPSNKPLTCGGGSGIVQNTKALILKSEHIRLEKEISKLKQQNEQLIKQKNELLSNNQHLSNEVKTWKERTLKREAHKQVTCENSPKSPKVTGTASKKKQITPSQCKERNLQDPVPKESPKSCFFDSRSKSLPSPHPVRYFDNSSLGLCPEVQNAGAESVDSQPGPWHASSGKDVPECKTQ

GI50 (PC-3): 28 nM | pKi [3]: 8.49 | GI50 (NCI-H1299 [4]): 52 nM | GI50 (COLO 320DM): 306 nM | GI50 (SW1417): 29 nM | GI50 (SNU-5): 88 nM | GI50 (SW480): 33 nM | GI50 (NCI-H520): 34 nM | GI50 (NCI-H661): 22 nM
Compound: CC(C)Oc1ccc(C(=O)N[C@H](CNC(=O)CN(C)C)Cc2ccc(-c3cn4cccc([C@H](C)O)c4n3)cc2)cc1Cl [GSK-923295A]
GI50 [1]: 27 nM | Activity (EFM-19): 1.43 | Activity (CAL-54 [2]): 1.05 | GI50 (CESS): 19 nM | GI50 (T84): 75 nM | GI50 (RL95-2): 49 nM | Activity (RPMI-8226): 1.96 | Activity (GCT): 2.3 | Activity (SCaBER): 2.86 | Activity (A549): 11% | GI50 (SW 954): 22 nM | GI50 (BPH-1): 52 nM | Activity (COLO 205): 122% | GI50 (BeWo): 26 nM | Activity (SNU-16): 2.92 | GI50 (CAL-54 [5]): 49 nM | GI50 (MCF-10A): 16 nM | Activity (NCI-H1299 [6]): 2.78 | Activity (MOLT-16): 4.23 | Activity (HOS): 3.65 | GI50 (639-V): 27 nM | GI50 (RPMI-2650): 36 nM | Activity (HEC-1-A): 2.67 | GI50 (C3A): 54 nM | Activity (SW684): 1.13 | Activity [7]: 2.38 | Activity (HT-29): 39% | GI50 [8]: 50 nM | Activity (MX1): 5% | GI50 (CHP-212): 34 nM | Activity (CHL-1): 3.27
